Results taken from ChEMBL document CHEMBL1132465, “Design and synthesis of thrombin inhibitors: analogues of MD-805 with reduced stereogenicity and improved potency” (J Med Chem, 1999).
Several values for one entry are separate records, joined by “and”; a condition that tells them apart may be missing. Equal entries are not always repeated. Values belong to the molecule of their own block, whether it stands above or below them.

Experiments:
[1] = The compound was evaluated for the dose to double the control plasma APTT value in the human plasma; assay type: functional
Procedure, shortened: (§1)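 Human blood was anticoagulated with one-tenth volume 3.8% trisodium citrate and centrifuged at 1300g for 20 min to give platelet-poor plasma. Plasma was spiked with compound at 0 to about 150 μM. It was activated 5 min at 37 °C with bovine cephalin (ellagic acid) reagent, and clotting was started with 20 mM CaCl2. Clot time was read on a coagulometer. Concentration doubling APTT was read from a concentration–APTT plot.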

Prothrombin [2] = target: T1, Prothrombin (Homo sapiens, UniProt P00734); assay: The compound was evaluated for the inhibitory activity against human thrombin
Procedure, shortened: (§2)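 Human thrombin (0.0625 U/mL final) in 0.05 M TRIS-HCl pH 8.4 with S-2238, started by enzyme. Absorbance slope at 405 nm was read over 30 s. A range-finding run at about 0.01–100 μM was followed by substrate at 3.125–100 μM with at least two inhibitor levels plus vehicle. DMSO was below 0.5%. Ki = [i]/(Kp/Km − 1) from double-reciprocal plots.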

Prothrombin [3] = target: Prothrombin (Bos taurus, UniProt P00735); assay: Inhibitory activity against bovine thrombin
[4] = The compound was evaluated for the dose to double the control plasma APTT value in the human plasma.; assay type: functional; procedure, shortened: as §1
Prothrombin [5] = target: T1, Prothrombin; assay: Inhibitory activity against human thrombin
Prothrombin [6] = target: T1, Prothrombin; assay: The compound was evaluated for the inhibitory activity against human thrombin.; procedure, shortened: as §2
Chymotrypsinogen A = Chymotrypsinogen A (Bos taurus, UniProt P00766); assay: The compound was evaluated for the inhibitory activity against bovine Chymotrypsinogen
Procedure, shortened: (§3)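 Chromogenic assay run as for thrombin, with S-2222 (trypsin) or S-2586 (chymotrypsin) as substrate. Enzymes were bovine. Buffer was 0.05 M TRIS-HCl, pH 8.4. Compound stocks were in DMSO (final below 0.5%). Rate was read at 405 nm over 30 s. Ki came from double-reciprocal plots across a range of substrate concentrations.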

Plasminogen = Plasminogen (Homo sapiens, UniProt P00747); assay: The compound was evaluated for the inhibitory activity against human plasmin
Sequence of Plasminogen (P00747 97-580 limits assumed): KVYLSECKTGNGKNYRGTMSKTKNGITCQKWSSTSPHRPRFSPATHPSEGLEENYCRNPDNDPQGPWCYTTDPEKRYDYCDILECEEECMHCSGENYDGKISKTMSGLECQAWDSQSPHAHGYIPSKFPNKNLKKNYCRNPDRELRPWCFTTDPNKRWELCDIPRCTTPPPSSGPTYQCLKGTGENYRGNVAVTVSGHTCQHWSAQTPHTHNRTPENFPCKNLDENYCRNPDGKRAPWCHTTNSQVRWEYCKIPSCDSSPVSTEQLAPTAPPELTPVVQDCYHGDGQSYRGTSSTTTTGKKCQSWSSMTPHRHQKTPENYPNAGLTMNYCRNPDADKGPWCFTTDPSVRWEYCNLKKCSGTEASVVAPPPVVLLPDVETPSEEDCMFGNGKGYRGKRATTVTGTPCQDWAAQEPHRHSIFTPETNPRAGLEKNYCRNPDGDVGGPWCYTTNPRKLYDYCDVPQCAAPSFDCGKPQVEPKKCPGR
Sequence of Plasminogen (P00747 581-810 limits assumed): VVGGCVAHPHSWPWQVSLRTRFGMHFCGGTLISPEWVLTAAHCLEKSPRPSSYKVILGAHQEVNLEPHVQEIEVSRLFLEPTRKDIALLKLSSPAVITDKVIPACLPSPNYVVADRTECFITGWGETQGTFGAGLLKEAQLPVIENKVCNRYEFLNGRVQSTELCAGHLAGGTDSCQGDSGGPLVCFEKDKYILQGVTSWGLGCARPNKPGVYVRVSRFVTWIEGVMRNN
Procedure, shortened: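 Human plasmin, S-2251 chromogenic substrate, 0.05 M TRIS-HCl pH 8.4. Run like the thrombin assay: DMSO stock (final below 0.5%), initial rate at 405 nm over 30 s, substrate varied across a range. Ki was calculated from Lineweaver-Burk intercepts of control and inhibited curves.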

[7] = TThe compound was evaluated for the APTT value expressed as multiplies of control and was measured at the termination of the experiment (45 min later) in the rat model of arterial thrombosis at 1.0 dose (mg/kg); assay type: functional
Procedure, shortened: (§4)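 Rat arterial thrombosis model with sc dosing 1 h before clamping the dorsal aorta. Blood was taken via carotid cannula into one-tenth volume 3.8% trisodium citrate just before clamping and at termination, 45 min later. APTT was measured on plasma and expressed as a multiple of control, mean ± SEM, n = 5.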

[8] = TThe compound was evaluated for the APTT value expressed as multiplies of control and was measured at the termination of the experiment (45 min later) in the rat model of arterial thrombosis at 10.0d ose (mg/kg); assay type: functional; procedure, shortened: as §4
[9] = The compound was evaluated for the APTT value expressed as multiplies of control and was measured at the termination of the experiment (45 min later) in the rat model of arterial thrombosis at 2.0 dose (mg/kg); assay type: functional; procedure, shortened: as §4
[10] = The compound was evaluated for the APTT value expressed as multiplies of control and was measured at the termination of the experiment (45 min later) in the rat model of arterial thrombosis at 3.0 dose (mg/kg); assay type: functional; procedure, shortened: as §4
[11] = The compound was evaluated for the APTT value expressed as multiplies of control and was measured at the termination of the experiment (45 min later) in the rat model of arterial thrombosis at 30.0 dose (mg/kg); assay type: functional; procedure, shortened: as §4
Rattus norvegicus [12] = assay: Percentage inhibition on venous stasis thrombosis in the rat at 2.0 dose (mg/kg); assay type: functional
Procedure, shortened: (§5)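 Rat acute venous stasis. The vessel was excised after 10 min and the thrombus weighed. Compound was dosed iv 2 min or sc 1 h before stasis. Result is % inhibition of mean control thrombus weight relative to placebo, mean ± SEM, n = 5.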

Rattus norvegicus [13] = assay: Percentage inhibition on venous stasis thrombosis in the rat at 3.0 dose (mg/kg); assay type: functional; procedure, shortened: as §5
Rattus norvegicus [14] = assay: Percentage inhibition on venous stasis thrombosis in the rat at 6.0 dose (mg/kg); assay type: functional; procedure, shortened: as §5
Rattus norvegicus [15] = assay: Percentage inhibition on the f fibrinogen accumulation in the rat model of Arterial thrombosis at 1.0 dose (mg/kg); assay type: functional
Procedure, shortened: (§6)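 Rat dorsal aorta injury model. Rats received 111In-labelled platelets 24 h and 125I-fibrinogen 10 min before injury. The aorta was clamped with modified forceps for 1 min, then blood flowed 45 min. The vessel was excised, washed in 5% citrate and gamma-counted, and counts were converted to mg blood equivalents. Dosing was iv 1 min or sc 1 h before clamping. Result is % inhibition versus placebo accumulation, mean ± SEM, n = 5.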

Rattus norvegicus [16] = assay: Percentage inhibition on the f fibrinogen accumulation in the rat model of Arterial thrombosis at 10.0 dose (mg/kg); assay type: functional; procedure, shortened: as §6
Rattus norvegicus [17] = assay: Percentage inhibition on the f fibrinogen accumulation in the rat model of Arterial thrombosis at 2.0 dose (mg/kg); assay type: functional; procedure, shortened: as §6
Rattus norvegicus [18] = assay: Percentage inhibition on the f fibrinogen accumulation in the rat model of Arterial thrombosis at 3.0 dose (mg/kg); assay type: functional; procedure, shortened: as §6
Rattus norvegicus [19] = assay: Percentage inhibition on the f fibrinogen accumulation in the rat model of Arterial thrombosis at 30.0 dose (mg/kg); assay type: functional; procedure, shortened: as §6
Rattus norvegicus [20] = assay: Percentage inhibition on the platelet accumulation in the rat model of Arterial thrombosis at 0.3 dose (mg/kg); assay type: functional; procedure, shortened: as §6
Rattus norvegicus [21] = assay: Percentage inhibition on the platelet accumulation in the rat model of Arterial thrombosis at 10.0 dose (mg/kg); assay type: functional; procedure, shortened: as §6
Rattus norvegicus [22] = assay: Percentage inhibition on the platelet accumulation in the rat model of Arterial thrombosis at 2.0 dose (mg/kg); assay type: functional; procedure, shortened: as §6
Rattus norvegicus [23] = assay: Percentage inhibition on the platelet accumulation in the rat model of Arterial thrombosis at 3.0 dose (mg/kg); assay type: functional; procedure, shortened: as §6
Rattus norvegicus [24] = assay: Percentage inhibition on the platelet accumulation in the rat model of Arterial thrombosis at 30.0 dose (mg/kg); assay type: functional; procedure, shortened: as §6
Rattus norvegicus [25] = assay: Percentage inhibition on venous stasis thrombosis in the rat at 0.1 dose (mg/kg); assay type: functional; procedure, shortened: as §5
Rattus norvegicus [26] = assay: Percentage inhibition on venous stasis thrombosis in the rat at 1.0 dose (mg/kg); assay type: functional; procedure, shortened: as §5
Trypsin II = target: T2, Trypsin II (Bos taurus, UniProt Q29463); assay: The compound was evaluated for the inhibitory activity against bovine trypsin; procedure, shortened: as §3
T2 sequence (Q29463 whole entry): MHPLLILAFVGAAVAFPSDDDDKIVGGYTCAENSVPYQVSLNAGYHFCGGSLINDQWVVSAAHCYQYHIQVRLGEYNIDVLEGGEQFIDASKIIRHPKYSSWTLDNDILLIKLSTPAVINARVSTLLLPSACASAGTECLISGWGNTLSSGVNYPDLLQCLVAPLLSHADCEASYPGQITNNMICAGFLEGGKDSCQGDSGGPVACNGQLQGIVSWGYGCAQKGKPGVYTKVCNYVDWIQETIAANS

Rattus norvegicus [27] = assay: Percentage inhibition on venous stasis thrombosis in the rat at 0.05 dose (mg/kg); assay type: functional; procedure, shortened: as §5

Ki (Prothrombin [2]): 11 nM
Ki (Prothrombin [3]): 19 nM
Compound: CC1CNc2c(cccc2S(=O)(=O)NC(CCCN=C(N)N)C(=O)N2CCC(CCCl)CC2)C1 (stereo not given)
IC200 [1]: 2.7 µM

Ki (Prothrombin [5]): 6 nM
Compound: CC1(C)CNc2c(cccc2S(=O)(=O)NC(CCCN=C(N)N)C(=O)N2CCC(CC(F)F)CC2)C1 (stereo not given)
IC200 [4]: 1.5 µM

Ki (Prothrombin [3]): 80 nM
Compound: CC1CNc2c(cccc2S(=O)(=O)NC(CCCN=C(N)N)C(=O)N2CCC[C@H]2CO)C1 (stereo not given in full)

Ki (Prothrombin [3]): 49 nM
Compound: CC(C)(c1ccccc1)c1cccc(S(=O)(=O)NC(CCCNC(=N)N)C(=O)N2CCc3ccccc3C2)c1 (stereo not given)

Ki (Prothrombin [3]): 23 nM
Compound: CC1CNc2c(cccc2S(=O)(=O)NC(CCCNC(=N)N)C(=O)N2CCc3ccccc3C2)C1 (stereo not given)

Ki (Prothrombin [3]): 18400 nM
Compound: CC1CNc2c(cccc2S(=O)(=O)NC(CCCN=C(N)N)C(=O)N2CCC(CCC(=O)O)CC2)C1 (stereo not given)

Ki (Prothrombin [3]): 52 nM
Compound: CC1CNc2c(cccc2S(=O)(=O)NC(CCCN=C(N)N)C(=O)N2CCC(CCO)CC2)C1 (stereo not given)

Ki (Prothrombin [3]): 980 nM
Compound: CC1CNc2c(cccc2S(=O)(=O)NC(CCCN=C(N)N)C(=O)N2CCC(CCOCCCC(=O)O)CC2)C1 (stereo not given)

More lines, now with the values behind:

Compound: CC1CNc2c(cccc2S(=O)(=O)NC(CCCN=C(N)N)C(=O)N2CCC(CCCCCCC(=O)O)CC2)C1 (stereo not given)
Ki (Prothrombin [3]): 1980 nM

Compound: CC1CNc2c(cccc2S(=O)(=O)NC(CCCN=C(N)N)C(=O)N2CCCC[C@H]2CO)C1 (stereo not given in full)
Ki (Prothrombin [3]): 23 nM

Compound: CC1CNc2c(cccc2S(=O)(=O)NC(CCCNC(=N)N)C(=O)N2CCC(CCCO)CC2)C1 (stereo not given)
Ki (Prothrombin [3]): 185 nM

Compound: CC1CNc2c(cccc2S(=O)(=O)NC(CCCNC(=N)N)C(=O)N2CCC[C@@H](CCO)C2)C1 (stereo not given in full)
Ki (Prothrombin [3]): 1350 nM

Compound: CC1(C)CNc2c(cc(Cl)cc2S(=O)(=O)NC(CCCN=C(N)N)C(=O)N2CCC(CC(F)F)CC2)C1 (stereo not given)
IC200 [4]: 6 µM
Ki (Prothrombin [5]): 12.1 nM

Compound: CC1CNc2c(cccc2S(=O)(=O)NC(CCCNC(=N)N)C(=O)N2Cc3ccccc3CC2CO)C1 (stereo not given)
Ki (Prothrombin [3]): 890 nM

Compound: CC1CNc2c(cccc2S(=O)(=O)NC(CCCN=C(N)N)C(=O)N2CCC(CCC(=O)NCCC(=O)O)CC2)C1 (stereo not given)
Ki (Prothrombin [3]): 310 nM
Ki (Prothrombin [6]): 280 nM

Compound: CC1(C)CNc2c(cc(Cl)cc2S(=O)(=O)NC(CCCN=C(N)N)C(=O)N2CCC(CCOC(=O)C(C)(C)C)CC2)C1 (stereo not given)
IC200 [1]: 8.5 µM
Ki (Prothrombin [3]): 56 nM

Compound: CC1(C)CNc2c(cccc2S(=O)(=O)NC(CCCN=C(N)N)C(=O)N2CCC(CCF)CC2)C1 (stereo not given)
IC200 [4]: 2.1 µM
Ki (Prothrombin [5]): 5.7 nM

Compound: CC1CNc2c(cccc2S(=O)(=O)NC(CCCN=C(N)N)C(=O)N2CCC(CCOC(=O)CC(=O)O)CC2)C1 (stereo not given)
Ki (Prothrombin [3]): 360 nM

Compound: CC1(C)CNc2c(cccc2S(=O)(=O)NC(CCCN=C(N)N)C(=O)N2CCC(CCO)CC2)C1 (stereo not given)
Ki (Chymotrypsinogen A): > 83000 nM
IC200 [1]: 1.9 µM
Ki (Plasminogen): 210000 nM
APTT [7]: 1
APTT [8]: 1.7
APTT [9]: 1.5 and 1
APTT [10]: 1.5 and 1.3
APTT [11]: 2.5
Inhibition (Rattus norvegicus [12]): 79.8%
Inhibition (Rattus norvegicus [13]): 71.7%
Inhibition (Rattus norvegicus [14]): 95.2%
Inhibition (Rattus norvegicus [15]): 24.2%
Inhibition (Rattus norvegicus [16]): 45.5%
Inhibition (Rattus norvegicus [17]): 3.5%
Inhibition (Rattus norvegicus [18]): 28.8%
Inhibition (Rattus norvegicus [19]): 49.9%
Inhibition (Rattus norvegicus [20]): 58% and 36.4%
Inhibition (Rattus norvegicus [21]): 68.3%
Inhibition (Rattus norvegicus [22]): 38.5%
Inhibition (Rattus norvegicus [23]): 94.4% and 82% and 61.2%
Inhibition (Rattus norvegicus [24]): 69.8%
Inhibition (Rattus norvegicus [25]): 45.1%
Inhibition (Rattus norvegicus [26]): 100% and 50%
Ki (Trypsin II): 7100 nM
Inhibition (Rattus norvegicus [27]): 2.3%
